Measured values taken from ChEMBL document CHEMBL1152432, “2-Arylamino-4-amino-5-aroylthiazoles. "One-pot" synthesis and biological evaluation of a new class of inhibitors of tubulin polymerization” (J Med Chem, 2009).

Assays:
[1] = test system: HeLa; assay: Antiproliferative activity against human HeLa cells after 2 days by coulter counter method; assay type: functional, cell-based; conditions: 48 h
Procedure, shortened: (§1)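 Cells seeded at 300,000-500,000 cells/mL, mixed 1:1 with compound dilutions and incubated 2 days at 37 °C. Cell number counted by Coulter counter. Mean ± SE of at least three independent experiments.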

[2] = test system: FM3A; assay: Antiproliferative activity against mouse FM3A cells after 2 days by coulter counter method; assay type: functional, cell-based; conditions: 48 h; procedure, shortened: as §1
[3] = test system: MOLT-4; assay: Antiproliferative activity against human MOLT4 cells after 2 days by coulter counter method; assay type: functional, cell-based; conditions: MOLT-4, 48 h; procedure, shortened: as §1
[4] = test system: L1210; assay: Antiproliferative activity against mouse L1210 cells after 2 days by coulter counter method; assay type: functional, cell-based; conditions: L1210, 48 h
Procedure, shortened: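 Cells seeded at 300,000-500,000 cells/mL, mixed 1:1 with compound dilutions and incubated 2 days at 37 °C. Cell number counted by Coulter counter. IC50 is the concentration giving 50% inhibition of proliferation, taken from dose-response curves. Mean ± SE of at least three independent experiments.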

[5] = test system: CCRF-CEM; assay: Antiproliferative activity against human CEM cells after 2 days by coulter counter method; assay type: functional, cell-based; conditions: 48 h; procedure, shortened: as §1
[6] = test system: HeLa; assay: Induction of apoptosis in human HeLa cells assessed as appearance of hypodiploid cells after 24 hrs using propidium iodide staining by flow cytometry; assay type: functional, cell-based
Procedure, shortened: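 HeLa cells (5×10^5, exponential growth) exposed to a range of concentrations for 24 h, then ethanol-fixed (70%, ice-cold), RNaseA-treated and propidium iodide-stained for flow cytometry. Apoptotic fraction taken as the cells forming a sub-G1 peak.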

[7] = test system: HeLa; assay: Cell cycle arrest in human HeLa cells assessed as accumulation at G2/M phase at 30 nM after 24 hrs uisng propidium iodide staining by flow cytometry; assay type: functional
Procedure, shortened: (§2)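 Exponentially growing HeLa cells (5×10^5) treated 24 h. Floating and trypsinized cells pooled, fixed in ice-cold 70% ethanol, lysed with RNaseA buffer and stained with propidium iodide. DNA histograms acquired by flow cytometry. Percentages of G1, S and G2/M phases calculated on living cells, with the sub-G1 peak also scored.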

[8] = test system: HeLa; assay: Cell cycle arrest in human HeLa cells assessed as accumulation at G1 phase at 30 nM after 24 hrs uisng propidium iodide staining by flow cytometry; assay type: functional; procedure, shortened: as §2
[9] = test system: HeLa; assay: Cell cycle arrest in human HeLa cells assessed as accumulation at S phase at 30 nM after 24 hrs uisng propidium iodide staining by flow cytometry; assay type: functional; procedure, shortened: as §2
[10] = organism: Bos taurus; assay: Displacement of [3H]colchicine from bovine brain tubulin at 1 uM
Procedure, shortened: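 Reaction mixtures held 1 μM bovine brain tubulin, 5 μM [3H]colchicine and 1 μM test compound. Inhibition of radiolabelled colchicine binding to tubulin was measured.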

[11] = test system: HeLa; assay: Cell cycle arrest in human HeLa cells assessed as accumulation at subG1 phase at 30 nM after 24 hrs uisng propidium iodide staining by flow cytometry; assay type: functional; procedure, shortened: as §2
[12] = Inhibition of bovine brain tubulin polymerization by turbidimetry; set-up: species or system Bos taurus
Procedure, shortened: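 Purified bovine brain tubulin (10 μM) preincubated with varying compound concentrations in glutamate buffer at 30 °C, then chilled to 0 °C. GTP added, mixtures warmed to 30 °C in a recording spectrophotometer and assembly followed turbidimetrically.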

SMILES | IC50 [1] [nM] | IC50 [2] [nM] | IC50 [3] [nM] | IC50 [4] [nM] | IC50 [5] [nM] | Activity [6] | Activity [7] [%] | Activity [8] [%] | Activity [9] [%] | inhibition [10] [%] | Activity [11] [%] | IC50 [12] [nM]
COc1cccc(C(=O)c2sc(Nc3ccccc3)nc2N)c1 | 1700 | 6200 | 1300 | 7600 | 2300 | – | – | – | – | – | – | –
COc1ccc(Nc2nc(N)c(C(=O)c3ccc(OC)c(OC)c3)s2)cc1 | 52 | 71 | 37 | 38 | 10 | Dose-dependent effect | 48.8 | 35.7 | 15.5 | 63 | 17.8 | 2800
COc1cc(C(=O)c2sc(Nc3ccccc3)nc2N)cc(OC)c1OC | 14 | 23 | 6 | 18 | 9.4 | Dose-dependent effect | 42.3 | 32.1 | 25.6 | 75 | 22.2 | 2500
COc1ccc(Nc2nc(N)c(C(=O)c3ccc(Cl)cc3)s2)cc1 | 83 | 59 | 13 | 84 | 19 | Dose-dependent effect | 64 | 17.1 | 18.9 | 89 | 23.3 | 1100
COc1ccc(Nc2nc(N)c(C(=O)c3ccccc3)s2)cc1 | 230 | 730 | 230 | 850 | 300 | – | – | – | – | – | – | –
COc1ccc(C(=O)c2sc(Nc3ccc(Cl)cc3)nc2N)cc1 | > 10000 | > 10000 | > 10000 | > 10000 | > 10000 | – | – | – | – | – | – | –
COc1cccc(Nc2nc(N)c(C(=O)c3ccccc3)s2)c1 | 3200 | 5000 | 1500 | 8200 | 2900 | – | – | – | – | 43 | – | 3600
Cc1ccc(Nc2nc(N)c(C(=O)c3ccccc3)s2)cc1 | 900 | 1500 | 210 | 2800 | 370 | – | – | – | – | – | – | –
COc1ccc(Nc2nc(N)c(C(=O)c3cc(OC)c(OC)c(OC)c3)s2)cc1 | 560 | 2200 | 480 | 1500 | 1100 | – | – | – | – | – | – | –
COc1ccccc1C(=O)c1sc(Nc2ccccc2)nc1N | 1200 | 1100 | 1300 | 1100 | 730 | – | – | – | – | – | – | –
Cc1ccc(Nc2nc(-n3ccnc3C)cs2)cc1 | 530 | 1200 | 510 | 1800 | 1500 | – | – | – | – | 58 | – | 4000
COc1ccc(Nc2nc(N)c(C(=O)c3ccc(Br)cc3)s2)cc1 | 79 | 100 | 16 | 110 | 39 | – | – | – | – | – | – | –
COc1ccc(Nc2nc(N)c(C(=O)c3ccc([N+](=O)[O-])cc3)s2)cc1 | 350 | 310 | 29 | 280 | 31 | – | – | – | – | – | – | –
Nc1nc(Nc2ccc(F)cc2)sc1C(=O)c1ccccc1 | > 10000 | > 10000 | > 10000 | > 10000 | > 10000 | – | – | – | – | – | – | –
COc1ccc(C(=O)c2sc(Nc3ccccc3)nc2N)cc1 | > 10000 | > 10000 | 6900 | > 10000 | 9100 | – | – | – | – | – | – | –
COc1cc(C(=O)c2sc(Nc3ccc(Cl)cc3)nc2N)cc(OC)c1OC | 180 | 420 | 110 | 420 | 190 | – | – | – | – | – | – | –
COc1ccc(C(=O)c2sc(Nc3ccc(F)cc3)nc2N)cc1 | > 10000 | > 10000 | > 10000 | > 10000 | > 10000 | – | – | – | – | – | – | –
COc1ccc(Nc2nc(N)c(C(=O)c3cccc(OC)c3)s2)cc1 | 37 | 50 | 4 | 35 | 9.9 | – | 39.2 | 40 | 20.8 | 84 | 9.6 | 1400
COc1cc(C(=O)c2sc(Nc3ccc(F)cc3)nc2N)cc(OC)c1OC | 440 | 58 | 280 | 900 | 400 | – | – | – | – | – | – | –
Nc1nc(Nc2ccccc2)sc1C(=O)c1ccccc1 | 6100 | 8200 | 7300 | 8100 | 3900 | – | – | – | – | 35 | – | –
COc1ccc(Nc2nc(N)c(C(=O)c3ccccc3OC)s2)cc1 | 17 | 52 | 18 | 31 | 17 | Dose-dependent effect | 40.1 | 38.5 | 20.4 | 77 | 28.6 | 1400
COc1cc(C(=O)c2sc(Nc3ccc(C)cc3)nc2N)cc(OC)c1OC | 86 | 15 | 21 | 31 | 41 | Dose-dependent effect | 50.5 | 32.1 | 17.4 | 87 | 18.9 | 720
COc1ccc(/N=c2/[nH]c(N)c(C(=O)c3ccc(OC)cc3)s2)cc1 | 330 | 630 | 320 | 470 | 1200 | – | – | – | – | – | – | –
COc1cccc(Nc2nc(N)c(C(=O)c3cc(OC)c(OC)c(OC)c3)s2)c1 | 1000 | 2000 | 530 | 2100 | 1300 | – | – | – | – | – | – | –
COc1ccc(C(=O)c2sc(Nc3ccccc3)nc2N)cc1OC | 6000 | > 10000 | 5500 | > 10000 | 6900 | – | – | – | – | – | – | –
COc1ccc(/C=C\c2cc(OC)c(OC)c(OC)c2)cc1O [COMBRETASTATIN A4] | – | – | – | – | – | – | – | – | – | – | – | 1400
Nc1nc(Nc2ccc(Cl)cc2)sc1C(=O)c1ccccc1 | > 10000 | > 10000 | > 10000 | > 10000 | > 10000 | – | – | – | – | – | – | –
